Data published in the EternaBench riboswitch data.

Tested on: MS2 coat protein
Assay: apparent Kd, MS2 coat protein; higher = weaker binding; RNA-MaP array; FMN 200 µM where present
In short: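 The apparent Kd comes from binding curves fitted cluster by cluster, filtered, and summarised as a median. Those curves followed SNAP-549-labelled MS2 coat protein from 0.7 or 1.5 nM, doubling to 3 µM, on Illumina sequencing-chip clusters where stalled E. coli RNA polymerase had transcribed the designs, without and then with constant ligand. The buffer was 100 mM Tris-HCl pH 7.5, 80 mM KCl, 4 mM MgCl2, BSA, DTT, yeast tRNA and Tween-20, and green signal was normalised to red-channel RNA signal and control-cluster median Fmax.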

[1] = designed as: OFF switch for flavin mononucleotide, no ligand
[2] = ligand present: flavin mononucleotide, designed as: OFF switch for flavin mononucleotide
[3] = designed as: ON switch for flavin mononucleotide, no ligand
[4] = ligand present: flavin mononucleotide, designed as: ON switch for flavin mononucleotide

Row | Sequence | apparent Kd [1] | apparent Kd [2] | apparent Kd [3] | apparent Kd [4]
1 | AUGCUUUAUGUAGGAUAUUCAAACAAAGAGAAUGGAGAAGGACAUGAGGAUCACCCAUGUAGAAUGAUGUUAGAUAUCAUAUAU | 16.3 nM | 14.4 nM |  | 
2 | UUUGCAUUCCGAGGAUAUUCAUAUAAUAAAUAAACAUGAGGAUCACCCAUGUGGCGAUAGCCUAGGGAGAAGGCGGUUUGCUUU |  |  | 87.7 nM | 29.6 nM
3 | CCGGAUAUGCAGGAUAUCGUAUCGGAAACGAUACGAGAAGGGUAUACAUGAGGAUCACCCAUGUGCCUUACCGG | 19.7 nM | 21.9 nM |  | 
4 | AUCAGCUCGUCAGGAUAUACGUCACUGCGUCAGCAGUGUGGGAAGAUCACAUGAGGAUCACCCAUGUAGAAGGGACGAGCUGAU | 635 nM | 20.4 nM |  | 
5 | UGAGCAUCAGGAUAUACGUGACGACCGUGAGGUCGAAGGUUACAUGAGGAUCACCCAUGUAGAAGGGAUGUUCU | 26.5 nM | 57.9 nM |  | 
6 | GCCAUCUCAUGAGGAUAUGCUCCUGUUUCGGGAGCAGAAGGCAUGUCAUAAGACAUGAGGAUCACCCAUGUAGUUAAGAUGGCA |  |  | 256 nM | 11.3 nM
7 | GUAGAGUAAGGAUAUCAAGAAUAGGAUAGAAUGGUUAGAAUUGAGAAGGUACAUGAGGAUCACCCAUGUAAUGU | 20.9 nM | 21 nM |  | 
8 | UCAUCAGCGGGCGGAUCGGUUGGACAUGAGGAUCACCCAUGUAGAAGGACCGGUGGAUUCCGGCGGUAGGAUAUACAUUUGGUG | 12.9 nM | 27.4 nM |  | 
9 | GGUGUGUCAGGAUAUCAACACACGGCAGCAGCGUUAUGCGUUGAGAAGGGACAUGAGGAUCACCCAUGUGACGG | 46 nM | 70.9 nM |  | 
10 | GUUUUGGGAGGAUAUAUGUGGAUUAUUUUUGUAUGUUGUUUACAUGAGGAUCACCCAUGUAGAAGGUCUAGAGC | 102 nM | 211 nM |  | 
11 | UAGAUUAGAAGUUAACAUGAGGAUCACCCAUGUAUUGGAACAGAGGAUAUGCAUGUUUGAUAGUAGCAGAAGGCUGAAGGUGGA |  |  | 98.1 nM | 104 nM
12 | AUAAAUAUAGCGAUAUGAUCGAGAGAUCAUGUCGCUAAUGUUAGAAGGACAUGAGGAUCACCCAUGUAGGAUAUGGGAGUAUGA |  |  | 197 nM | 86 nM
13 | UAUAUAUAAUAUAUUAACAUGAGGAUCACCCAUGUCGCUAGACAGGAUAUAUUUAAUUUUUUUAAGUAGAAGGGUCAUAUAAUU |  |  | 68.3 nM | 80.9 nM
14 | CUAAUGUGAGGAUAUGGUGUUGAUCACAGGAAAAAGAUUCUCCAGAAGGCACAUGAGGAUCACCCAUGUAGUGA | 65.6 nM | 175 nM |  | 
15 | CUUUUGUGAGGAUAUUAGUAGUAAAUGAAUAAAAUUAUUACUGAGAAGGUACAUGAGGAUCACCCAUGUUCCUC | 16.8 nM | 24.6 nM |  | 
16 | CGCGAUGCGGUUGGCCCUGGGCGAGAGGAUAUGGGCAGCGGGACAUGAGGAUCACCCAUGUUCUCUCAGAAGGCUCGAGCAGGC |  |  | 217 nM | 34.7 nM
17 | GUCAGCUCGUGAGGAUAUACAACACUGCUUUGGCAGUGUAUUAAGAUCACAUGAGGAUCACCCAUGUAGAAGGCACGAGCUGAU | 13.2 nM | 228 nM |  | 
18 | CUCCUACAUGAGGAUCACCCAUGUCAGGAUAUCUCAGUAGCACCUAAAGGUGCUACCCAGAGAAGGGACGUGCA | 11.6 nM | 15.5 nM |  | 
19 | AGCAUUGCUUAGAAGGGAAAUUUAUAAUUUAAUUCAGGAUAUAGAUACAGUACAACAUGAGGACAUGAGGAUCACCCAUGUAUA |  |  | 25.8 nM | 19.3 nM
20 | UGUCCAUAGCAGAAGGACAUGAGGAUCACCCAUGUAAUCAUACAAAUACAUGUAGGAUAUGCUAUGGACUAAGAGCGAAAGCUC | 8.28 nM | 19.1 nM |  | 
21 | CGCGAACAGGCUAACAUGAGGAUCACCCAUGUGGACUCAUGGUAGGAUAUCGGGAAGGAGGAAACCGAGAAGGGCCGGUGAGCU |  |  | 65.6 nM | 86.5 nM
22 | AUUCACCGAGGAUAUACAUGAGGAUCACCCAUGUAAAAGAAACGGUGCCAUCGGUCGUGUAGAAGGUGGUGUUA | 16.6 nM | 16.1 nM |  | 
23 | GCGAUGUCAGGAUAUGUGUAAAGAAUAAAACAAAUAACAACACAGAAGGGACAUGAGGAUCACCCAUGUUACGC | 30.1 nM | 37.2 nM |  | 
24 | UUGGCGCGAUCCUGGGUCUCACAUGAGGAUCACCCAUGUAGAGAGGAUAUGCAUAGGGCCCAAUGGCAGAAGGCUCUACAUGAG | 91.4 nM | 57.2 nM |  | 
25 | CGAGACCUCACAGGAUAUGCUGGACUUUGUCCAGCAGAAGGGUGAAAACAUGAGGAUCACCCAUGUAUGGUCUCCAAAUUUAAG |  |  | 195 nM | 13.2 nM
26 | AUUUGCGAAUCAGGAUAUGGACCAGCACAUGAGGAUCACCCAUGUCUGCCGGCGAGCCGGCUAGGCCAGAAGGGAUGUGCUCAA |  |  | 87 nM | 18.2 nM
27 | UUGGCGACGUAGAAGGGUGACAUGAGGAUCACCCAUGUGCCGAUAUUUCUCGAAAUAUGUCGGCCACAGGAUAUACGUGCCAUC |  |  | 38.2 nM | 91.8 nM
28 | CGUAACUGCAUAGGAUAUUGAUACAUGAGGAUCACCCAUGUUUUUCGGAUUAUAUAUAUACUUAGCAAGAAGGAUGGAGUUACG |  |  | 9.3 nM | 5.74 nM

Row | Sequence | apparent Kd [1] | apparent Kd [2] | apparent Kd [3] | apparent Kd [4]
29 | GUAGCUAUCGGAGGAUAUUCAUAGCCGAAAGGCACAUGAGGAUCACCCAUGUGGCGAAAGCCUUGGGAGAAGGCCGAUAGCUAC |  |  | 270 nM | 18.7 nM
30 | GCACGAUCCUCAGGAUAUCACUGAAACAUGAGGAUCACCCAUGUGCGCAGAUGAGAAGGGAGGACUCCGUCUGACUAAAUGUUA |  |  | 109 nM | 10.6 nM
31 | UGGUACAUGGGAGGAUAUCAUGUGAUAACAUGAGGAUCACCCAUGUCGAUGGAGACAUCGGAGAUUGAGAAGGCCCAUGUACCU |  |  | 1190 nM | 96.5 nM
32 | GUGGACUACGUAGGAUAUGUAGGAUAUUCCUACAUGAGGAUCACCCAUGUUAGCAUGGAAGAAGGACAGAAGGACGUGGUCCAG |  |  | 1130 nM | 16 nM
33 | AGCUACGUUUCGUAGCAGCUAGGUGAGGAUAUCCUUAUACAUGAGGAUCACCCAUGUUAGCCAUGGGAGAAGGCGCCUAGAAAG |  |  | 328 nM | 24.8 nM
34 | GCCGAAAAUGUGAGGAUAUACCUAUGGAAACAUAGGUAGAAGGCACAUGAGGAUCACCCAUGUGUCCAAACGGC | 19.9 nM | 64.6 nM |  | 
35 | CGUAUGUCAGGAUAUGCGUAUGCCGCUCAGGGCGAGCGGCAGCAGAAGGGACAUGAGGAUCACCCAUGUUCGGG | 71.4 nM | 49.3 nM |  | 
36 | AUCUAAGAAUUAAUUGUGACUGACAGAAGGCAAUAGAAUGAGACCGACAUGAGGAUCACCCAUGUUGAGGAUAUGUCUUGCUAC | 6.53 nM | 6.74 nM |  | 
37 | UUGUUAUAUGUAGGAUAUGCGUAUUAUUAUUAGGCAGAAGGACAUGAGGAUCACCCAUGUAUGUUGUUGUUAUAUAUUAUAUAU | 28.4 nM | 29.6 nM |  | 
38 | AGUCAGACAGGAUAUACGUGAGUGGAAAAAGUAUGUCCACUACAUGAGGAUCACCCAUGUAGAAGGGUCUGACA | 17.7 nM | 14.7 nM |  | 
39 | UUGGCAUCGUAGAAGGGUGACAUGAGGAUCACCCAUGUGAUGAUAUUUCUCGAGAUAUGUUGUCCAUAGGAUAUACGAGCGAAC |  |  | 80.9 nM | 18.4 nM
40 | GCCAUCGCAUGAGGAUAUGGCACCGUUGCGGUGCCAGAAGGCAUGUCAAAUGACAUGAGGAUCACCCAUGUAGUUAAGAUGGCA |  |  | 218 nM | 13.8 nM
41 | UCCUUGUAAGGAUAUCGACGGCUACUCAAUUAAGCCGAUGCUGAGAAGGUACAUGAGGAUCACCCAUGUCUGGU | 52.1 nM | 275 nM |  | 
42 | CCCAAACUUGGGCUUGGUGGUGCAUAGGAUAUGCUUGAACAUGAGGAUCACCCAUGUACAACUGUGCAGAAGGGUGCAGGGCAA |  |  | 40.9 nM | 18.6 nM
43 | GUGUACAGAGGAUAUACAUAAGCUAGGAAACUAGCAACUUCACAUGAGGAUCACCCAUGUAGAAGGCUGUACAC | 13.9 nM | 17.8 nM |  | 
44 | AUUCUAAUAGCAGGAUAUCCCAGUAUCCUAAGUCAAAAGUUUUUGACAUGAGGAUCACCCAUGUGGGAGAAGGGCUCUGGAUAA | 111 nM | 65.8 nM |  | 
45 | ACAAGAUCAGGAUAUACAUGAGGAUCACCCAUGUUUAUCAAAAAGGGACUUUCUUUAUGUAGAAGGGAUCUUGU | 72.8 nM | 70.1 nM |  | 
46 | UCAACUCCCGUCAGGAUAUGUUGCUCUAGGGAGCAGUAGAAGGGACAUGAGGAUCACCCAUGUUAUCCGUGUAU | 17.2 nM | 20.6 nM |  | 
47 | UCGGCGCGAGGAUAUGCGGCUGGUGCUUCGGGCCCUGGCGUACAUGAGGAUCACCCAUGUAGAAGGCGCGCCGC | 11.7 nM | 14.7 nM |  | 
48 | UUACUCAUGUAAGGAUAUGCAGCCGUUUCGGCUGCAGAAGGUACUAUAAUACAUGAGGAUCACCCAUGUCUUUUUAAAUUUUAC |  |  | 109 nM | 35.2 nM
49 | AAUAACAGAGGAUAUACUAUUUUAUGUGUUUGUUAUUUUGAACAUGAGGAUCACCCAUGUAGAAGGCUGAGUAA | 28.8 nM | 28.9 nM |  | 
50 | UAAUCGUUGCAGAAGGUUAUUAUUAUAACGUGACACUUAACAUGAGGAUCACCCAUGUUUUUGAUGAAGGAUAUGCAACGGUAG | 8.04 nM | 7.71 nM |  | 
51 | AUAAAGUGAGGAUAUGUAAAAAUAACGAAAGUUAUAAAUAAACAGAAGGCACAUGAGGAUCACCCAUGUCCAAU | 26.8 nM | 43.1 nM |  | 
52 | CUCUUGUGAGGAUAUCAGGUGUGCUAGCGUACUGGUACAUCUGAGAAGGCACAUGAGGAUCACCCAUGUUUCUA | 148 nM | 23.2 nM |  | 
53 | UCCUGGCGAGGAUAUACAAAGUUUUUUACGUUUUGUUACGAACAUGAGGAUCACCCAUGUAGAAGGUGCUACUG | 78 nM | 67.3 nM |  | 
54 | GAAUGUUGGCUAGGAUAUGCAUUUUGAGAGGUAGCAGAAGGAGCGCACAUGAGGAUCACCCAUGUUAGCAUUGGGCGUCUCUCA | 5.76 nM | 16.3 nM |  | 
55 | UUUAGUAUCUAGGAUAUCUAGUACAUAGUAUCUAGAGAAGGAGAUACAUGAGGAUCACCCAUGUUCUGUGAUCU | 210 nM | 36.4 nM |  | 
